Measurements taken from ChEMBL document CHEMBL2331364, “A synthetic dolastatin 10 analogue suppresses microtubule dynamics, inhibits cell proliferation, and induces apoptotic cell death” (J Med Chem, 2013).
The source made the active and inactive calls. No cut-off for these calls is given here.

Key:
Homo sapiens [1] = species: Homo sapiens; test: Inhibition of microtubule (unknown origin) GTPase activity using GTP as substrate assessed as reduction of inorganic phosphate release at 20 uM incubated for 10 mins prior to substrate addition measured after 10 mins by ammonium molybdate malachite green assay relative to control
Method in brief: (§1)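 GTP (1 mM) was added and the mixture polymerized at 37 °C for 10 min. Reactions were stopped with perchloric acid, and released phosphate was measured by ammonium molybdate–malachite green.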

HeLa [2] = test: Antimitotic activity in human HeLa cells assessed as increase in phosphohistone H3 (Ser10) positive cell population at 15 nM after 24 hrs by fluorescence microscopic analysis (reference value: 3 +/- 0.3 %); format: functional
Tubulin (Capra hircus) = test: Inhibition of goat brain microtubule GTPase activity using GTP as substrate assessed as reduction of inorganic phosphate release at 2 uM incubated for 10 mins prior to substrate addition measured after 10 mins by ammonium molybdate malachite green assay relative to control
MCF7 [3] = test: Inhibition of microtubule (unknown origin) dynamics in GFP-tubulin transfected human MCF7 cells assessed as microtubule growth time at 15 nM by confocal laser scanning microscopy (reference value: 0.9 +/- 0.1 min); format: cell-based
Method in brief: (§2)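 EGFP-tubulin-transfected MCF-7 cells grown in EMEM with 10% FBS at 37 °C in 5% CO2, exposed to 15 nM compound (DMSO vehicle) or vehicle. Individual microtubules were followed by time-lapse confocal laser scanning microscopy and life-history traces were recorded. Kinetic parameters were derived from these traces, 20 microtubules per condition. Significance was tested by one-way ANOVA.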

HeLa [4] = test: Cell cycle arrest in human HeLa cells assessed as accumulation at G2/M phase at 45 nM after 24 hrs by propidium iodide staining-based flow cytometry (reference value: 4%); format: functional
HeLa [5] = test: Induction of mitotic microtubule depolymerization in human HeLa cells assessed as multipolar spindle formation at 30 nM after 24 hrs by Hoechst 33258 dye-based fluorescence microscopy; format: cell-based
HeLa [6] = test: Inhibition of mitosis in human HeLa cells assessed as mitotic index ratio at 30 nM after 24 hrs by Hoechst 33258 DNA staining assay (reference value: 3.2); format: functional
Method in brief: (§3)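 HeLa cells were treated with vehicle or 7, 15 or 30 nM compound for 24 or 48 h. DNA was stained with Hoechst 33258, and mitotic cells were counted by fluorescence microscopy to give the mitotic index, compared against vehicle-treated cells.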

HeLa [7] = test: Inhibition of mitosis in human HeLa cells assessed as mitotic index ratio at 15 nM after 48 hrs by Hoechst 33258 DNA staining assay (reference value: 3); format: functional; method in brief: as §3
HeLa [8] = test: Induction of apoptosis in human HeLa cells assessed as activated JNK1 level at 30 nM after 24 hrs by Western blot analysis relative to control; format: functional, cell-based
Method in brief: (§4)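 HeLa cells were treated with vehicle or 30 nM for 24 h and washed twice in PBS. Lysates were Western blotted with antibodies to JNK1, phospho-JNK, procaspase-3 and PARP.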

HeLa [9] = test: Induction of apoptosis in human HeLa cells assessed as caspase-3 dependent PARP cleavage at 30 nM after 24 hrs by Western blot analysis; format: functional, cell-based; method in brief: as §4
HeLa [10] = test: Induction of apoptosis in human HeLa cells assessed as caspase-3 activation at 30 nM after 24 hrs by Western blot analysis; format: functional, cell-based; method in brief: as §4
MCF7 [11] = test: Inhibition of microtubule (unknown origin) dynamics in GFP-tubulin transfected human MCF7 cells assessed as increase in microtubule rescue frequency at 15 nM by confocal laser scanning microscopy relative to control; format: cell-based; method in brief: as §2
HeLa [12] = test: Antiproliferative activity against human HeLa cells assessed as median dose after 24 hrs; format: functional
Method in brief: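 HeLa cells treated for 24 h with each agent alone and in combinations. The median dose (Dm) was taken from the median dose plot, and combination index was computed as CI = (D)1/(Dx)1 + (D)2/(Dx)2.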

HeLa [13] = test: Inhibition of microtubule-kinetochore attachment in human HeLa cells assessed as BubR1 accumulation at kinetochoric region at 15 to 45 nM after 24 hrs by Hoechst 33258 dye-based Hec1 staining assay; format: cell-based
HeLa [14] = test: Inhibition of mitosis in human HeLa cells assessed as mitotic index ratio at 15 nM after 24 hrs by Hoechst 33258 DNA staining assay (reference value: 3.2); format: functional; method in brief: as §3
HeLa [15] = test: Inhibition of microtubule-kinetochore attachment in human HeLa cells assessed as Mad2 accumulation at kinetochoric region at 15 to 45 nM after 24 hrs by Hoechst 33258 dye-based Hec1 staining assay; format: cell-based
HeLa [16] = test: Induction of mitotic microtubule depolymerization in human HeLa cells at 15 nM after 24 hrs by Hoechst 33258 dye-based fluorescence microscopy; format: cell-based
Homo sapiens [17] = species: Homo sapiens; test: Inhibition of microtubule (unknown origin) GTPase activity using GTP as substrate assessed as reduction of inorganic phosphate release incubated for 10 mins prior to substrate addition measured after 10 mins by ammonium molybdate malachite green assay; method in brief: as §1
Homo sapiens [18] = species: Homo sapiens; test: Inhibition of microtubule (unknown origin) assembly at 5 uM incubated for 15 mins prior to GTP addition measured for 30 mins by 90 degree light scattering-based fluorescence spectrophotometric method
Method in brief: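 MAP-rich tubulin (1 mg/mL) was preincubated with 1, 3, 5 or 10 μM in PEM buffer (25 mM Pipes pH 6.8, 3 mM MgCl2, 1 mM EGTA) for 15 min on ice. GTP (1 mM) was then added and assembly monitored by 90° light scattering at 400 nm for 30 min at 37 °C.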

HeLa [19] = test: Inhibition of microtubule-kinetochore tension in human HeLa cells assessed as Mad2 accumulation at kinetochoric region at 15 to 45 nM after 24 hrs by Hoechst 33258 dye-based Hec1 staining assay; format: cell-based
Tubulin (Homo sapiens) = Tubulin (Homo sapiens) (UniProt P68371+Q9H4B7+P0DPH7+P68366+Q13509+Q71U36+P04350+Q3ZCM7+P07437+P68363+Q9BQE3+Q6PEY2+Q13885+Q9BVA1+Q9BUF5); test: Induction of tubulin (unknown origin) dimer aggregation at 10 uM after 20 mins by transmission electron microscopy; format: protein-complex assay
Method in brief: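 Goat brain tubulin (10 μM) was preincubated with 5 or 10 μM on ice for 20 min, then polymerized with 1 mM GTP at 37 °C in glutamate assembly buffer. Polymers were fixed in 0.5% glutaraldehyde, negatively stained with 2% uranyl acetate, and imaged by transmission EM.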

HeLa [20] = test: Inhibition of mitosis in human HeLa cells assessed as mitotic index ratio at 7 nM after 24 hrs by Hoechst 33258 DNA staining assay (reference value: 3.2); format: functional; method in brief: as §3
Homo sapiens [21] = species: Homo sapiens; test: Inhibition of microtubule (unknown origin) GTPase activity using GTP as substrate assessed as reduction of inorganic phosphate release at 10 uM incubated for 10 mins prior to substrate addition measured after 10 mins by ammonium molybdate malachite green assay relative to control; method in brief: as §1
MCF7 [22] = test: Inhibition of microtubule (unknown origin) dynamics in GFP-tubulin transfected human MCF7 cells assessed as decrease in microtubule growth at 15 nM by confocal laser scanning microscopy relative to control; format: cell-based
Method in brief: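 EGFP-tubulin transfected MCF-7 cells were treated with vehicle or 15 nM, and individual microtubules were tracked by confocal laser scanning microscopy, 20 microtubules per condition. Life-history parameters were derived as previously described. Significance was tested by one-way ANOVA.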

CC[C@H](C)[C@@H]([C@@H](CC(=O)NC[C@H]1O[C@H](C(=O)NCCc2ccccc2)[C@@H](OC)[C@@H]1OC)OC)N(C)C(=O)[C@@H](NC(=O)[C@@H](NC)C(C)C)C(C)C
inhibition (Homo sapiens [1]): 54% | Activity (HeLa [2]): 11% | inhibition (Tubulin (Capra hircus)): 17% | TIME (MCF7 [3]): 0.00833 h | Activity (HeLa [4]): 17% | Activity (HeLa [5]): Active | Ratio (HeLa [6]): 12 | Ratio (HeLa [7]): 11 | Activity (HeLa [8]): Active | Activity (HeLa [9]): Active | Activity (HeLa [10]): Active | inhibition (MCF7 [11]): 40% | Activity (HeLa [12]): 8.9 nM | Activity (HeLa [13]): Active | Ratio (HeLa [14]): 9 | Activity (HeLa [15]): Active | Activity (HeLa [16]): Active | inhibition (Homo sapiens [17]): Dose-dependent effect | inhibition (Homo sapiens [18]): 48% | Activity (HeLa [19]): Active | Activity (Tubulin (Homo sapiens)): Active | Ratio (HeLa [20]): 6 | inhibition (Homo sapiens [21]): 50% | inhibition (MCF7 [22]): 31%
